Rows were chosen to be rich in hits. Some 0.94% of all compounds tested hit in one or more screens of this group.
GC-A act = GC-A stimulated cGMP production enhancers – HEK293 GC-A cells, cGMP TR-FRET, EC30 ANP, primary screen | 0.14% of 370,000 active | activation, % at 10 µM | Atrial natriuretic peptide receptor 1 (Homo sapiens), P16066 | 0% at EC30 ANP, 100% saturating ANP; in the data active = activation above about 40%
NPR2 activator = human GC-B receptor activators, primary screen, HEK293 GC-B cells, cGMP TR-FRET, EC30 CNP | 0.11% of 370,000 active | activation, % at 10 µM | 0% at EC30 CNP, 100% saturating CNP | Atrial natriuretic peptide receptor 2 (Homo sapiens), P20594;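 active = activation at 10 µM reaching about 35% in either raw or pattern-adjusted values, limit read from the data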
GalR3 antag = GalR3 antagonists in HEK293 cells, primary screen, cell-based, fluorescence readout. HEK293 GalR3-CNG cAMP membrane potential fluorescence; galR3 body fused to GalR1 C-terminus. inhibition, % at 3 µM. 0.44% of 360,000 active. AID 651719, 2012;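 active = inhibition above the screen-wide average plus 3 SD, cut at about 13% in these data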;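 note: forskolin and galanin both at EC90 stimulate the cells; cAMP rise reported by CNG channel membrane potential dye signal; 0% = forskolin plus galanin with DMSO and 100% = forskolin alone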
Arr AP2 block = inhibitors of beta-arrestin/AP2 binding, primary screen, biochemical, GPCR trafficking, flow cytometry; 0.31% of 340,000 active; beta-arrestin 1 C-terminal peptide binding to AP2 beta2-adaptin appendage (human); inhibition, % at 10 µM; FITC-arrestin peptide / GST-AP2 beads; AP2 beta2 appendage carries R879A mutation;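 active = inhibition above a set limit, near 3 SD of compounds lacking own fluorescence, cut at about 54% in these data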;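 note: plate controls were DMSO wells for no effect and 5 µM unlabelled arrestin peptide for full effect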
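System: GST-AP2 R879A glutathione beads. Medium: PBS with 0.05% Tween 20 and 0.1% BSA. Also added: FITC-arrestin peptide, 50 nM. Incubation: 12 min plus 1 h, RT. Measured by: high-throughput flow cytometry of beads, ex 488, em 535 nm. Evaluation: percent drop in bead-associated FITC signal.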
GalR3 conf = GalR3 antagonist hit confirmation, cell-based, fluorescence, triplicate | HEK293 GalR3 CNG cAMP biosensor, membrane potential fluorescence; galR3 fused to GalR1 carboxy tail; challenged with forskolin and galanin at EC90 | 59% of 1,600 active | inhibition, % at 3 µM | shares compounds with GalR3 antag;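 active = inhibition above the primary screen's cutoff, the mean inhibition of all screened compounds plus 3 SD, cut at about 13% in these data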;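 note: 0% = forskolin plus galanin and 100% = forskolin alone with DMSO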
CNG parental = nonspecific cAMP agonists in parental HEK-CNG cells, counter-screen for GalR3 antagonist project, cell-based, fluorescence, high throughput | AID 652268, 2013 | 10% of 1,600 active | shares compounds with GalR3 antag | HEK293-CNG parental cells, cAMP membrane potential fluorescence; normalised: DMSO wells 0%, forskolin wells 100% | activation, % at 3 µM; in the data active = activation above about 1.3%
* hit, by the source's call; . = not tested or not shown.

SMILES | GC-A act | NPR2 activator | GalR3 antag | Arr AP2 block | GalR3 conf | CNG parental
Cn1c(N)c(C(=O)COC(=O)c2cc(-c3ccco3)nc3ccccc23)c(=O)n(C)c1=O | -2.2 | 2.6 | -3.5 | 20.3 | . | .
c1ccc(-c2ccc(C3=Nn4c(nnc4-c4cccs4)SC3)cc2)cc1 | -4.8 | 0.3 | 16.3* | 13.4 | 45.7* | 1.8*
CCNC(=O)NC(=O)C(C)Oc1ccc(C(=O)OC)cc1 (centres undefined) | 3.3 | -4.3 | 19.8* | -3.0 | 6.1 | 0.2
Cc1nc(SCc2nc3ccccc3[nH]2)c2oc3ccc(Br)cc3c2n1 | 5.9 | 1.7 | 13.5* | -2.0 | 28.2* | 0.8
COc1ccc(-n2c(-c3ccc(Cl)cc3)c[n+]3c2CCc2ccccc2-3)cc1 | -2.3 | -6.4 | 62.1* | -9.3 | 56.8* | 1.0
CCOC(=O)C1CCCN(S(=O)(=O)c2ccc(C)cc2)C1 (centres undefined) | 0.6 | -2.9 | -7.8 | 8.8 | . | .
CN=C1NC(=O)/C(=C\c2cc(C)n(-c3ccccc3F)c2C)S1 | -16.0 | -24.2 | . | . | . | .
CCOC(=O)N1CCN(C(=O)C[C@H]2C[C@@]3(C(=O)OC)C(=C[C@H](COCc4ccccc4)O[C@@H]3C)N(Cc3ccco3)C2=O)CC1 | 2.8 | 1.8 | . | . | . | .
C[C@H]1CNCCN1c1ccc(N2CCS(=O)(=O)CC2)c(C#N)c1 | -0.8 | -0.3 | -5.7 | . | . | .
COc1ccc(-c2oc3ccc(N4CCOCC4)cc3c2C#CCO)cc1 | 11.4 | 5.5 | 57.3* | -15.3 | 29.6* | -0.6
CCCN1C(=O)c2[nH]nc(-c3ccccc3)c2C1c1ccc(Br)cc1 (centres undefined) | -13.2 | -21.8 | -6.1 | . | . | .
CS(=O)(=O)N1CCN(c2ccccc2NC(=O)c2ccc(Cl)cc2)CC1 | 4.1 | -6.8 | . | -3.5 | 11.8 | 0.1
CSc1nn(CCC#N)c(=O)[nH]c1=O | -2.2 | 6.8 | 0.0 | . | . | .
Cc1ccccc1Cn1c(C)nc2ccccc21 | 6.3 | 0.0 | 60.2* | 11.5 | 103.5* | 0.0
COc1ccc(CC(=O)Nc2ccc(-c3cn4cccc(C)c4n3)cc2)cc1OC | 2.9 | 2.7 | -6.2 | -0.2 | . | .
CC1CC(=O)NN=C1c1ccc(N)c([N+](=O)[O-])c1 (centres undefined) | 4.2 | 0.0 | 64.2* | 18.6 | 73.0* | 0.0
CCOc1ccc2nc(NC(=O)c3cccc(N4C(=O)CCC4=O)c3)sc2c1 | 23.9 | -5.0 | -7.8 | . | . | .
Cc1oc(-c2ccc(Cl)cc2)nc1CN1CCCC(C(=O)N2CCN(C(=O)c3ccco3)CC2)C1 (centres undefined) | 0.8 | -3.6 | 83.7* | 8.8 | 100.9* | 1.2
CC1=C(SCc2ccccc2)C(=O)c2ccccc2C1=O | 2.3 | 1.7 | -5.5 | 4.4 | . | .
CC(C)c1ccc(/C=C/C(=O)NC(=S)Nc2ccc(CN3CCOCC3)cc2)cc1 | -8.1 | -3.0 | 46.3* | 1.1 | 75.2* | 22.0*
COc1ccc(CC2(CO)CCN(Cc3cccc(OC)c3OC)CC2)cc1 | -5.0 | -5.5 | 26.1* | 6.8 | 1.6 | 2.1*
COC(=O)Cc1nnn2c1[C@H](C)[C@@H](OC)c1ccccc1-2 | 0.0 | -3.0 | -1.5 | . | . | .
Cc1ccc(CN2CCCCC(NC(=O)Nc3ccccc3F)C2=O)cc1 (centres undefined) | 1.6 | 2.8 | . | . | . | .
COc1ccc(-c2cc(NC=O)c3ncc(-c4ccc(C(C)=O)cc4)n3c2)cc1OC | 15.1 | 26.0 | 4.0 | . | . | .
COc1cc2c(cc1NC(=O)CCC(=O)O)oc1ccccc12 | 0.2 | -6.4 | -10.0 | 23.8 | . | .
CCCCS(=O)(=O)N1C2=NC(C(=O)OCC)=C(C(=O)OCC)C3N(Cc4ccc(C#N)cc4)c4ccccc4[C@]23C[C@H]1C(=O)OC (some centres undefined) | -1.6 | 6.7 | -7.4 | . | . | .
CC12CCC3c4ccc(OCCCO)c([N+](=O)[O-])c4CCC3C1CCC2=O (centres undefined) | 0.7 | 7.1 | -8.3 | . | . | .
Cc1sc2ncnc(N3CCCCC3)c2c1C | 0.1 | -1.4 | -6.8 | -2.5 | . | .

High-throughput results: PubChem BioAssay, several laboratories
